This is an account of results in ChEMBL document CHEMBL3992541, “Combined treatment with zingerone and its novel derivative synergistically inhibits TGF-β1 induced epithelial-mesenchymal transition, migration and invasion of human hepatocellular carcinoma cells” (2017).

Activity calls are given as the source filed them. The calls are words filed in the database; no cut-off is given here.

Assay [1] has as its system SNU-182. Description: Inhibition of TGFbeta1-induced epithelial-mesenchymal transition in human SNU182 cells assessed as reduction in MMP2 activity measured after 48 hrs in presence of (E)-1-(9-Ethyl-9H-carbazol-3-yl)-5-(4-hydroxy-3-methoxyphenyl)pent-1-en-3-one by gelatin zymography assay. The class given is functional, cell-based. The essentials: (§1)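 Cells serum-starved overnight in 0.2% FBS medium, then left untreated or given TGF-β 5 ng/ml and/or the mixture for 48 h. MMP-2 and MMP-9 activity in conditioned medium determined by gelatin zymography.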

Assay [2] has as its system SNU-182. Description: Inhibition of TGFbeta1-induced epithelial-mesenchymal transition in human SNU182 cells assessed as reduction in upregulation of Snail expression preincubated for 2 hrs followed by TGFbeta1 addition measured after 48 hrs in presence of (E)-1-(9-Ethyl-9H-carbazol-3-yl)-5-(4-hydroxy-3-methoxyphenyl)pent-1-en-3-one by Western blot method. The class given is functional, cell-based. The essentials:
(§2)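 SNU182 cells pretreated 2 h with single agents (12.5 or 40 µM) or the mixture (20 and 40 µM), then stimulated with TGF-β1 5 ng/ml for 48 h. E-cadherin and Snail protein detected by Western blot, with GAPDH as loading control.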
(A western blot detects proteins with antibodies after separation by electrophoresis.)

The test system of assay [3] is SNU-182. Description: Inhibition of TGFbeta1-induced epithelial-mesenchymal transition in human SNU182 cells assessed as reduction in MMP2 mRNA expression preincubated for 2 hrs followed by TGFbeta1 addition measured after 48 hrs in presence of (E)-1-(9-Ethyl-9H-carbazol-3-yl)-5-(4-hydroxy-3-methoxyphenyl)pent-1-en-3-one by qRT-PCR method. The class given is functional, cell-based. In a few lines: (§3)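 SNU182 cells pretreated 2 h with single agents (12.5 or 40 µM) or the mixture (20 or 40 µM), then TGF-β 5 ng/ml for 48 h. MMP-2 and MMP-9 mRNA measured by RT-PCR with densitometry and by qRT-PCR, fold change by the 2^-ΔΔCt method. Mean±SD of triplicates.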
(In general: Real-time PCR tracks product formation cycle by cycle.)

In assay [4] the test system is SNU-182. Put plainly: Inhibition of TGFbeta1-induced migration in human SNU182 cells at 40 uM measured after 48 hrs in presence of (E)-1-(9-Ethyl-9H-carbazol-3-yl)-5-(4-hydroxy-3-methoxyphenyl)pent-1-en-3-one by wound healing assay. The class given is functional, cell-based. The essentials:
(§4)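 Wound healing: SNU182 monolayers at about 90% confluence scratched with a pipette tip and washed. Medium with TGF-β1, with or without 40 µM mixture, then added. Wound imaged at 0 and 48 h; relative motility from cell surface area. Mean±SD of triplicates.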

In assay [5] the test system is SNU-182. Description: Inhibition of TGFbeta1-induced epithelial-mesenchymal transition in human SNU182 cells assessed as reduction in mesenchymal phenotype preincubated for 2 hrs followed by TGFbeta1 addition measured after 48 hrs in presence of (E)-1-(9-Ethyl-9H-carbazol-3-yl)-5-(4-hydroxy-3-methoxyphenyl)pent-1-en-3-one. The class given is functional, cell-based. The essentials: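 Cells preincubated 2 h in serum-free medium with the mixture (20 and 40 µM), then treated with TGF-β1 5 ng/ml for 48 h. Morphology (spindle-like, elongated shape, scattering) assessed by microscopy.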

Assay [6] deals with SNU-182. Description: Inhibition of TGFbeta1-induced epithelial-mesenchymal transition in human SNU182 cells assessed as reduction in downregulation of E-cadherin expression at 40 uM preincubated for 2 hrs followed by TGFbeta1 addition measured after 48 hrs by Western blot method. The assay is classed as functional, cell-based. In a few lines: as §2
Assay [7] has as its system SNU-182. Description: Inhibition of TGFbeta1-induced epithelial-mesenchymal transition in human SNU182 cells assessed as reduction in upregulation of Snail expression at 40 uM preincubated for 2 hrs followed by TGFbeta1 addition measured after 48 hrs by Western blot method. The assay is classed as functional, cell-based. The essentials:
as §2

For assay [8], the system named is SNU-182. Description: Inhibition of TGFbeta1-induced epithelial-mesenchymal transition in human SNU182 cells assessed as reduction in downregulation of E-cadherin expression preincubated for 2 hrs followed by TGFbeta1 addition measured after 48 hrs in presence of (E)-1-(9-Ethyl-9H-carbazol-3-yl)-5-(4-hydroxy-3-methoxyphenyl)pent-1-en-3-one by Western blot method. The class given is functional, cell-based. In a few lines:
as §2

Assay [9] concerns SNU-182. Put plainly: Inhibition of TGFbeta1-induced epithelial-mesenchymal transition in human SNU182 cells assessed as reduction in upregulation of Snail expression at 12.5 uM preincubated for 2 hrs followed by TGFbeta1 addition measured after 48 hrs by Western blot method. The assay is classed as functional, cell-based. The essentials:
as §2

Assay [10] relates to SNU-182. Description: Inhibition of TGFbeta1-induced epithelial-mesenchymal transition in human SNU182 cells assessed as reduction in MMP9 activity measured after 48 hrs in presence of zingerone by gelatin zymography assay. The class given is functional, cell-based. In a few lines: as §1
Assay [11] concerns SNU-182. Put plainly: Growth inhibition of human SNU182 cells assessed as cell growth at 50 uM after 48 hrs by CCK8 assay relative to control. The assay is classed as functional. The settings on record: SNU-182, 48 h, read-out: Activity. For orientation: Formazan colour is commonly taken as a measure of viable cells.
The test system of assay [12] is SNU-182. Put plainly: Inhibition of TGFbeta1-induced epithelial-mesenchymal transition in human SNU182 cells assessed as reduction in upregulation of Snail expression preincubated for 2 hrs followed by TGFbeta1 addition measured after 48 hrs in presence of zingerone by Western blot method. The assay is classed as functional, cell-based. The essentials: as §2
The target in assay [13] is Mitogen-activated protein kinase; ERK1/ERK2 (Homo sapiens) (UniProt P27361+P28482). Put plainly: Inhibition of TGFbeta1-induced p44/42 MAPK phosphorylation in human SNU182 cells measured after 48 hrs in presence of zingerone by Western blot method. The assay is classed as cell-based. The essentials: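 SNU182 cells incubated 48 h with TGF-β1 5 ng/ml alone or together with the mixture at 20 and 40 µM, then lysed. Phospho-p42/44 MAPK detected by Western blot, with total p42/44 MAPK as loading control.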

Assay [14] deals with SNU-182. Put plainly: Inhibition of TGFbeta1-induced epithelial-mesenchymal transition in human SNU182 cells assessed as reduction in MMP2 mRNA expression at 12.5 uM preincubated for 2 hrs followed by TGFbeta1 addition measured after 48 hrs by qRT-PCR method. The class given is functional, cell-based. In a few lines:
as §3

The test system of assay [15] is SNU-182. Put plainly: Inhibition of TGFbeta1-induced epithelial-mesenchymal transition in human SNU182 cells assessed as reduction in downregulation of E-cadherin expression preincubated for 2 hrs followed by TGFbeta1 addition measured after 48 hrs in presence of zingerone by Western blot method. The class given is functional, cell-based. The essentials: as §2
The test system of assay [16] is SNU-182. Put plainly: Inhibition of TGFbeta1-induced invasion in human SNU182 cells at 40 uM measured after 48 hrs in presence of zingerone by microscopic method. The class given is functional, cell-based. In a few lines:
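Matrigel invasion chamber: SNU182 cells in the inner chamber received TGF-β1 with or without the mixture for 48 h. Cells on the lower surface stained, imaged at 200×, and counted. Mean±SD of triplicates.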

Assay [17] has as its system SNU-182. Put plainly: Growth inhibition of human SNU182 cells at <50 uM in presence of zingerone after 48 hrs by CCK8 assay. The assay is classed as functional, cell-based.
Assay [18] has as its system SNU-182. Description: Inhibition of TGFbeta1-induced migration in human SNU182 cells at 40 uM measured after 48 hrs in presence of zingerone by wound healing assay. The assay is classed as functional, cell-based. The essentials: as §4
In assay [19] the test system is SNU-182. Put plainly: Inhibition of TGFbeta1-induced epithelial-mesenchymal transition in human SNU182 cells assessed as reduction in MMP2 activity measured after 48 hrs in presence of zingerone by gelatin zymography assay. The class given is functional, cell-based. In a few lines:
as §1

Assay [20] concerns SNU-182. Put plainly: Inhibition of TGFbeta1-induced epithelial-mesenchymal transition in human SNU182 cells assessed as reduction in upregulation of N-cadherin expression preincubated for 2 hrs followed by TGFbeta1 addition measured after 48 hrs in presence of zingerone by Western blot method. The assay is classed as functional, cell-based. The essentials: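 Pretreatment of SNU182 cells with the mixture at 20 and 40 µM for 2 h in serum-free medium, followed by TGF-β1 5 ng/ml for 48 h. N-cadherin and Snail detected by Western blot against GAPDH.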

Sequence of Mitogen-activated protein kinase; ERK1/ERK2 (Homo sapiens) (P27361 whole entry, looked up): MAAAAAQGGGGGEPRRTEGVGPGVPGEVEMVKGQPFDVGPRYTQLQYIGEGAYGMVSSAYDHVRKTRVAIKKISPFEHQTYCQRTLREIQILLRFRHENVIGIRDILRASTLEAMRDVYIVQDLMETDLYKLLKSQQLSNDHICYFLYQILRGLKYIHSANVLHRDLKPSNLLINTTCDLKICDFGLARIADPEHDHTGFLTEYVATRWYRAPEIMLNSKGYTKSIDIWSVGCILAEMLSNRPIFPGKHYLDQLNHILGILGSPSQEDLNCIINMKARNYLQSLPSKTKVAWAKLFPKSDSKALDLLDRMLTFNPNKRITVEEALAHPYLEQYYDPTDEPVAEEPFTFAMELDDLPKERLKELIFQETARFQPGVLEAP
Sequence of Mitogen-activated protein kinase; ERK1/ERK2 (Homo sapiens) (P28482 whole entry, looked up): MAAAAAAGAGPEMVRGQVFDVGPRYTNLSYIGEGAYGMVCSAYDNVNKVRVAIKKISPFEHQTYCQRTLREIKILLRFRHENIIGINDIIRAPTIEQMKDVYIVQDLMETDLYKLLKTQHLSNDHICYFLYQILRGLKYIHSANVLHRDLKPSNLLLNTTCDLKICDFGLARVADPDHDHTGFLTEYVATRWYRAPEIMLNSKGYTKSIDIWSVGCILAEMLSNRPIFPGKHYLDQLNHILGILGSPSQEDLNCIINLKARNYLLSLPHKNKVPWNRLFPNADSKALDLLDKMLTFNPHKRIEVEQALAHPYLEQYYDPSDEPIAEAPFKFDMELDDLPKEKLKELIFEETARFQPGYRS

Regarding `COc1cc(CCC(C)=O)ccc1O`, the inhibition entry in the assay on SNU-182 [1] and in the assay with SNU-182 [4] was “Active” each time. Also, the inhibition entry in the assay with SNU-182 [2], with SNU-182 [3], in the assay with SNU-182 [5] and with SNU-182 [8] was “Dose-dependent effect” throughout. Further, the inhibition result in the assay on SNU-182 [6] and in the assay on SNU-182 [7] was “inactive” throughout.
As to `CCn1c2ccccc2c2cc(/C=C/C(=O)CCc3ccc(O)c(OC)c3)ccc21`, the inhibition result in the assay with SNU-182 [9] and in the assay with SNU-182 [14] was “inactive” throughout. Besides, the inhibition entry with SNU-182 [10], in the assay with SNU-182 [16], in the assay with SNU-182 [18] and in the assay with SNU-182 [19] was “Active” each time. Besides, the growth at 50 µM in the assay on SNU-182 [11] was determined as 40%. In addition, the inhibition result (in the assay with SNU-182 [12]; in assay [13]; in the assay on SNU-182 [15]; with SNU-182 [20]) was “Dose-dependent effect” each time. Also, in the assay with SNU-182 [17], the “growth inhibition (GI)” value is “inactive”.
